Experiments:
[1] = aqueous solutions, base catalyzed hydrolysis to 5-fluorouracil; cited from earlier work
[2] = Stability; type: physicochemical; details: for Rate constants, K (×10^4): hydrolysis in phosphate buffer (D2O), pseudo-first-order
Outline: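 DMPC was sonicated in D2O phosphate buffer (pH 5.0–8.0) at 30% power for 5 min, 10 s on/off. To 800 μl of buffer with or without vesicles (compound:DMPC 1:5), 15 μl of a 0.337 M CDCl3 stock of test compound was added. 1H NMR ran at 25 °C, 128 scans, 2 s relaxation delay, integrating the C6H signal. Single-point runs. Pseudo-first-order rate constants; inhibition ratio is K without/with DMPC.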

[3] = tested on: MDA-MB-435s (human melanoma); experiment: In vitro cytotoxicity assay; type: cell-based; details: MDA-MB-435s cells, 72 h, MTT
Outline: (§1)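 Cells were grown in DMEM with 10% FBS and seeded at 1–2 × 10^4 per well, depending on the line. Test compound (free, or co-evaporated with DMPC 1:5 from chloroform) was added at once at 250, 50, 10, 2, 0.4 and 0.08 μM. Incubation ran 72 h at 37 °C, 5% CO2. Survival was read by MTT at OD 540 nm. Buffer-treated controls were on a separate plate. Triplicate runs; IC50 by curve fitting.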

[4] = tested on: H9C2 (rat myocardium); experiment: In vitro cytotoxicity assay; type: cell-based; details: H9C2 normal cells, 72 h, MTT
Outline: as §1

[5] = tested on: MCF-7 (human breast adenocarcinoma, estrogen-positive); experiment: In vitro cytotoxicity assay; type: cell-based; details: MCF-7 cells, 72 h, MTT
Outline: as §1

[6] = tested on: C6 (rat glial tumor); experiment: In vitro cytotoxicity assay; type: cell-based; details: C6 cells, 72 h, MTT
Outline: as §1

[7] = tested on: SH-SY-5Y (human neuroblastoma); experiment: In vitro cytotoxicity assay; type: cell-based; details: SH-SY-5Y cells, 72 h, MTT
Outline: as §1

In the case of `CCCCCCNC(=O)n1cc(F)c(=O)[nH]c1=O` [compound 1, 1-hexylcarbamoyl-5-fluorouracil], the “pH of highest stability” value [1] is given as roughly 4, the “Rate constants, K (×10^4)” value ([2]; pH 5.0, 25 °C) is given as 0 ×10^4 and the “Rate constants, K (×10^4)” value ([2]; pH 6.0, 25 °C) is given as 0.17 ×10^4. The “Rate constants, K (×10^4)” value ([2]; pH 7.0, 25 °C) was 0.54 ×10^4, the “Rate constants, K (×10^4)” value ([2]; pH 8.0, 25 °C) was 0.70 ×10^4 and the “Inhibition ratio, K1/K3” value ([2]; pH 8.0, K of 1 alone over K of 1 with DMPC (3)) was “over 7”. For the same compound, the “Time practically kept unharmed” value ([2]; phosphate buffer pH 5, without DMPC) was “more than 14 h”, the “Time degradation completely prevented” value ([2]; with 2 (DMPC, 1:5), phosphate buffer, at decreasing pH) was no less than 2 days and the “IC50, concentration providing 50% cell killing effect” value [3] was “no activity in vitro”. The “IC50, concentration providing 50% cell killing effect” value [4] was “not cardiotoxic” and the “IC50, concentration providing 50% cell killing effect” value [5] was “no activity in vitro”.

In the case of `CCCCCCCCCCCCCC(=O)OC[C@H](COP(=O)([O-])OCC[N+](C)(C)C)OC(=O)CCCCCCCCCCCCC` [compound 2, 1,2-dimyristoyl-sn-glycero-3-phosphocholine], the “IC50, concentration providing 50% cell killing effect” value [6] is reported as “no cytotoxic effect” and the “IC50, concentration providing 50% cell killing effect” value [7] is reported as “no cytotoxic effect”.

— article PMC5598257 (Toxicology Reports, 2015)
